Screening results: PubChem, several laboratories
In the library only some 1.7% were active in any assay of this set; here they are far more common.
Neddylation inh: inhibitors of human cullin neddylation; AID 651699; P61081+Q13564; 0.58% of 360,000 active; inhibition, % at 25 µM; TR-FRET cullin neddylation, biochemical; in the data active = inhibition above about 36%
DSG3 Ab inh: blocks pemphigus antibody binding to human desmoglein-3 | P32926 | DSG3-coupled beads, scFv-anti-DSG3-GFP binding, flow cytometry; active compounds read low | binding (percent of control), % at 10 µM | 0.48% of 310,000 active | AID 588358;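 active = binding more than 3 SD below its plate's average and above zero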;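 also: hits lower antibody fragment binding to DSG3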
Target sequence (P32926 whole entry, looked up, the tested form may be a part): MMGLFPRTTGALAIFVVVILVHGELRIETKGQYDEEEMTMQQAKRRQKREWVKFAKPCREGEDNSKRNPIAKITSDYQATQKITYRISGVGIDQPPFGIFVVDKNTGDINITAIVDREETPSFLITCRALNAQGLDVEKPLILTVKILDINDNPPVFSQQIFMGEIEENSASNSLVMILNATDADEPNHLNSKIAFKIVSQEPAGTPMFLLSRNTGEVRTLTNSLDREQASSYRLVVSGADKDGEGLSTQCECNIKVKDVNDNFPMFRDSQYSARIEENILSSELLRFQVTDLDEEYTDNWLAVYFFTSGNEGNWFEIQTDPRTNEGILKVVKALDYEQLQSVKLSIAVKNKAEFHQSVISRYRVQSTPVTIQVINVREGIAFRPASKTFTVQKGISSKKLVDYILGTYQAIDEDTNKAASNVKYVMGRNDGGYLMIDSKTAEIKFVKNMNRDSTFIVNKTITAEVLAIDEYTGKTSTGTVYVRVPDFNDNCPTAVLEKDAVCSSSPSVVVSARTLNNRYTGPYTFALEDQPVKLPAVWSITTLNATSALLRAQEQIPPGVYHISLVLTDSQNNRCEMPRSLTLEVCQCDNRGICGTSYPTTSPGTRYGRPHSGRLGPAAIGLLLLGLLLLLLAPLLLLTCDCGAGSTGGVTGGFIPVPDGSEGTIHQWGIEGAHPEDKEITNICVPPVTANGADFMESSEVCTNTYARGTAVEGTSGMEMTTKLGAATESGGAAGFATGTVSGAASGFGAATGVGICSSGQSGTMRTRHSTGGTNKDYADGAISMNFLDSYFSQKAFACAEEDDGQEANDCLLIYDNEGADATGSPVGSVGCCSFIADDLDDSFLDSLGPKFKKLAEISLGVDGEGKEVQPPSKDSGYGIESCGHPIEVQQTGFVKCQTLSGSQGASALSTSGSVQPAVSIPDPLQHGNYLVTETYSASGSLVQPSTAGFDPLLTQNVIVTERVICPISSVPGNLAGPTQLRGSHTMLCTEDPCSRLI
Efflux pump inh: antifungal efflux pump inhibition, Nile Red retention. 0.44% of 330,000 active. inhibition, % at 10 µM. S. cerevisiae Candida pump triplex;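 active = plate passing quality check with inhibition over a set limit, or well fluorescence over plate mean plus 4 SD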;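 also: Nile Red retained in pooled yeast measured as flow cytometry median fluorescence; higher means more Nile Red kept so more efflux inhibition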
Arr AP2 block: human beta-arrestin and AP2 interaction inhibition; FITC-arrestin peptide / GST-AP2 beads, flow cytometry; AP2 beta2 appendage carries R879A mutation; inhibition, % at 10 µM; 0.31% of 340,000 active; AID 504490;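 active = inhibition above a set limit, near 3 SD of compounds lacking own fluorescence, cut at about 54% in these data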
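system = GST-tagged AP2 beta2-adaptin appendage (R879A) on 4 µm glutathione beads | reagent = FITC-labelled arrestin peptide probe, 50 nM final | schedule = compound with beads 12 min RT, then probe 1 h RT | signal = HyperCyt-sampled flow cytometry, FL1 channel, ex 488/em 535 nm | read-out = percent response from loss of bead-bound FITC fluorescence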
Large screens that a line does not name were inactive.

CCCNC(=O)CCn1nc(-c2ccc(C)cc2)c2ccccc2c1=O	none
COc1ccc(C(=O)NCc2nnc(SCC(=O)N3CCc4ccccc43)n2C2CCCCC2)cc1	DSG3 Ab inh 89.0
CCCCNC(=O)Nc1nc2ccc(CC)cc2s1	DSG3 Ab inh 106.5
CCOc1ccc(NC(=O)COC(=O)CN2CCCCCC2=O)cc1	none (no result: DSG3 Ab inh)
CCOC(=O)[C@H]1[C@H]2COc3ccc(Cl)cc3[C@@H]2N2C(=O)c3ccccc3NC(=O)[C@@]12C	none (no result: Efflux pump inh)
CNC(=S)N/N=C/c1ccc(-c2ccc(C(=O)O)cc2)o1	Neddylation inh 48
Cc1cc(C(=O)CS(=O)(=O)c2ccc(F)cc2)cc(C)c1O	Arr AP2 block 67
O=C(O)c1cc(O)c2c(c1)[C@@H]([C@H]1c3cc(C(=O)O)cc(O)c3C(=O)c3c(O[C@@H]4O[C@H](CO)[C@@H](O)[C@H](O)[C@H]4O)cccc31)c1cccc(OC3O[C@H](CO)[C@@H](O)[C@H](O)[C@H]3O)c1C2=O (some centres undefined)	DSG3 Ab inh -1.1
C[C@H](CO)N1C[C@H](C)[C@@H](CN(C)C(=O)c2ccc(N3CCN(C)CC3)cc2)OCc2cnnn2CCCC1=O	none (no result: DSG3 Ab inh, Efflux pump inh, Arr AP2 block)
CCCCCCCCCCCCCCCC[N+](C)(C)CC	Efflux pump inh 1.8
COCCn1c(SCC(=O)N2CCCCC2)nc2c(c1=O)SC(C)C2 (centres undefined)	none
O=C1/C(=C/C=C/c2ccco2)SC(=S)N1NS(=O)(=O)c1ccccc1	DSG3 Ab inh 51.1, Efflux pump inh 1.5
Cc1ccccc1Cn1c(C)c(C(=O)N(C)Cc2ccc(F)cc2)sc1=O	none (no result: DSG3 Ab inh, Efflux pump inh, Arr AP2 block)
CCCCNC(=S)Nc1ccccc1Cc1ccccc1	DSG3 Ab inh 96
C=CCn1c(C)cc(C(=O)COC(=O)CNC(=O)c2ccccc2)c1C	DSG3 Ab inh 72
Cc1ccc(C(C)C)c(OCc2ccc(C(=O)N/N=C/c3ccc(O)cc3O)cc2)c1	Neddylation inh 43.5
CCn1c2ccccc2c2cc(/C=N/NC(=O)c3ccc(O)cc3)ccc21	none (not shown: Neddylation inh)
CCOC(=O)N1CCN(c2ccc(N3C(=O)CCCC3=O)cc2[N+](=O)[O-])CC1	none
Cc1cccc(N2CCN(C3CCCCC3NS(=O)(=O)c3ccccc3)CC2C)c1 (centres undefined)	none (no result: DSG3 Ab inh)
COc1ccc(/C=N/NC(=O)c2ccco2)cc1Cn1nc(C)c([N+](=O)[O-])c1C	DSG3 Ab inh -160
O=C(CN1C(=O)NC2(CCCC2)C1=O)Nc1ccccc1N1CCCCC1	none
COc1cc(OC)c2c(O)c3c(c(-c4c5c(c(O)c6c(OC)cc(OC)cc46)CO[C@@H](C)[C@H]5O)c2c1)[C@H](O)[C@H](C)OC3	DSG3 Ab inh 74
Cc1cc(C)cc(OCC(=O)OCC(=O)NCCC2=CCCCC2)c1	DSG3 Ab inh -9.8
CC(CCC(=O)NN)C1CCC2C3CCC4CC(O)CCC4(C)C3CCC12C (centres undefined)	none (no result: Efflux pump inh)
CCCN(CC(=O)Nc1ccccc1C)C(=O)c1ccc(N2CCCCCC2)c([N+](=O)[O-])c1	none
COc1ccc(C2=Nn3c(nnc3-c3ccccc3Cl)SC2)cc1OC1CCOC1 (centres undefined)	DSG3 Ab inh 74
O=C(COC(=O)c1cc([N+](=O)[O-])ccc1NCCO)c1ccccc1	none
CCOc1ccccc1N1CCN(C(=O)C(F)(F)F)CC1	none
O=C(NCc1cccnc1)c1ccc(-c2ccc(Cl)cc2)o1	DSG3 Ab inh 58 (no result: Arr AP2 block)
NS(=O)(=O)c1ccc(-c2ccc(/C=N/NC(=O)c3ccc([N+](=O)[O-])cc3)o2)cc1	DSG3 Ab inh 75
CS(=O)(=O)N1CCN(c2ccccc2NC(=O)c2ccc([N+](=O)[O-])o2)CC1	DSG3 Ab inh 28
O=C(Nc1ccc(Br)cc1)c1cccc2c1C(=O)N(C1CCCCC1)C2	none
COc1ccc(C(=O)CC(=O)C(=O)Nc2ccc(OC)c(Cl)c2)cc1	none
c1ccc2ncccc2c1	DSG3 Ab inh 77
O=C1CS/C(=N/N=C/c2cccs2)N1Cc1ccc(F)cc1	DSG3 Ab inh 70.0
O=C(/C=C/c1ccc(Cl)cc1)c1cccnc1	none
CCCCNC(=O)c1cc2c(-c3ccc(Cl)cc3)nn(C)c2s1	none
O=C(NC1CSC/C1=N\O)c1ccccc1 (centres undefined)	DSG3 Ab inh 81.7
O=C(NC(=S)Nc1ccc(NC(=O)c2cccs2)cc1)c1cc2ccccc2o1	DSG3 Ab inh 70
O=C(Cn1nnc(-c2ccc(N3CCOCC3)cc2)n1)OC1CCCCC1	DSG3 Ab inh 60
N#Cc1ccccc1NC(=O)c1ccc2c(Cl)c3c(nc2c1)CCCC3	DSG3 Ab inh 93
CCOC(=O)c1ccc(Nc2nc(N)c3cc(OC)c(OC)cc3n2)cc1	Neddylation inh 45
COc1ccc(CN2CCN(C(=O)CC(C)C)CC2)cc1	none
Cc1ccc(S(=O)(=O)N2CCN(C(=O)c3cc(C4CC4)nn3-c3ccccc3)CC2)cc1	none (no result: Efflux pump inh, Arr AP2 block)
CCOC(=O)C(=O)c1csc(NC(=O)COc2ccc(N(C)S(=O)(=O)c3ccc(F)cc3)cc2)n1	DSG3 Ab inh 73
CCCOc1ccc(-c2c(C(=O)N/N=C/c3ccc(OCC)cc3)nnn2-c2nonc2N)cc1	none
O=C/C=C/c1coc2ccc3ccccc3c2c1=O	none (no result: Neddylation inh, DSG3 Ab inh, Arr AP2 block)
O=C1CSCN1c1ccc(Cl)cc1	none
Cc1cc(NC(=O)CSc2nc3cc(C)c(C)cc3cc2C)no1	none (no result: DSG3 Ab inh)
O=C(NC1CCCc2ccccc21)c1cc(F)cc(F)c1 (centres undefined)	none
COc1ccc(N2C(=O)C(F)(F)C2c2ccc(C)cc2)cc1OC (centres undefined)	none
CSc1nnc2c(n1)c(C)nn2-c1cccc(C)c1	DSG3 Ab inh 86
CCOc1ccc(N(CC)S(=O)(=O)c2ccc3c(c2)n(C)c(=O)c(=O)n3C)cc1	DSG3 Ab inh -11
Cc1ccccc1-n1sc2cc(F)ccc2c1=O	DSG3 Ab inh 69
CC(CCC(C)C(C)(C)C)[C@@H]1CC[C@H]2C3C[C@H](OS(O)(=S)=S)[C@H]4C[C@H](OS(O)(=S)=S)[C@@H](OS(O)(=S)=S)C[C@]4(C)[C@H]3CC[C@]12C (some centres undefined) (tested in a mixture with another compound)	Efflux pump inh 2.1
COC(=O)[C@]1(C)N[C@H](CN(C)C(=O)COc2ccccc2)[C@@H]2C(=O)N(C)C(=O)[C@@H]21	none
CCOc1ccc(Nc2ncnc3c2cnn3-c2ccccc2)cc1	DSG3 Ab inh 48 (not shown: Neddylation inh)
COc1ccc(N2CC(C(=O)Nc3ccc(S(=O)(=O)N4CCCCC4)cc3)CC2=O)cc1 (centres undefined)	none
CS(=O)(=O)C1=NSC2=NC(=O)/C(=C\c3ccc(-c4ccccc4)o3)C(=N)N21	none (no result: Neddylation inh, DSG3 Ab inh, Arr AP2 block)
CN(/N=C\c1ccc(O)c(O)c1)c1nc(-c2ccccc2)cc(-c2ccccc2)n1	DSG3 Ab inh 54 (no result: Arr AP2 block)
Cc1ccc2cccc(NC3OC(=O)c4ccccc43)c2n1 (centres undefined)	none
COc1cc(/C=N/N(c2ccccc2)c2ccccc2)ccc1O	none
Cc1nnc(NC(=O)C23CC4CC(CC(C4)C2)C3)s1	none
O=C(c1cc(-c2ccncc2)nc2ccc(Br)cc12)N1CCN(c2ccccn2)CC1	none (no result: DSG3 Ab inh)
